Published values of several laboratories.
Compare with care: the assays were run in different laboratories.
Target: Serine/threonine-protein kinase DCLK2 (DCLK2, Homo sapiens, UniProt Q8N568)
One construct used (Q8N568 1-766): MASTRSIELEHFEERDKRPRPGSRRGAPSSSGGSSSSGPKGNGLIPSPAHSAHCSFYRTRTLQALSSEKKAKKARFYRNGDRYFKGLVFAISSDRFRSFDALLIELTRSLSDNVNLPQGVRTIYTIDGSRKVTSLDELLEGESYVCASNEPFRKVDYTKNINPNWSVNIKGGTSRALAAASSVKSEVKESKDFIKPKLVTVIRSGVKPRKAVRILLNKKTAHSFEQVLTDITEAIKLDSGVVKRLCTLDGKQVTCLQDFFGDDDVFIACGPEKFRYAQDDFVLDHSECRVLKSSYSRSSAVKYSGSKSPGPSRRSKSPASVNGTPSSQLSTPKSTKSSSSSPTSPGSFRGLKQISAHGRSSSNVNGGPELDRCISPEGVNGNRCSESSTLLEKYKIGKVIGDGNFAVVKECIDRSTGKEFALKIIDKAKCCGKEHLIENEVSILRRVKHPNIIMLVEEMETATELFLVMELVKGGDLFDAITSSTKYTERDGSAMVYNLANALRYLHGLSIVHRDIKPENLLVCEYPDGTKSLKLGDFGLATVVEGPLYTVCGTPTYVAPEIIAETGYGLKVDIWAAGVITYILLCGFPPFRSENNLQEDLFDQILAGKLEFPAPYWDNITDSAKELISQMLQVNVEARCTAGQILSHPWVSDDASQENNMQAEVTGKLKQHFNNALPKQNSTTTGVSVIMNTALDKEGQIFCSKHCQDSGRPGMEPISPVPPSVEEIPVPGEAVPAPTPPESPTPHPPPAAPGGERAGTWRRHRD

Compound | assay | setting | remaining binding [%]
O=C(c1ccc(Nc2nccc(-c3cc4ccccc4s3)n2)cc1)N1CCC(N2CCCC2)CC1 | binding, competition with immobilised ligand | 1 µM | 97
CCOCCn1cc(C(=O)Nc2ccc(-n3nc(-c4cccnc4)cc3C(F)(F)F)cn2)ccc1=O | cell-free assay, competition with immobilised ligand | 1 µM | 89
FC(F)(F)Oc1cccc(-c2cnc3ccc(-c4ccncc4)nn23)c1 | cell-free assay, competition with immobilised ligand | 5 µM | 100
Cn1nc(C(F)(F)F)cc1-c1cnc(N2CCc3cc(S(=O)(=O)Nc4c(F)cc(Cl)cc4F)cc(N4CCCC4=O)c32)nc1 | cell-free assay, competition with immobilised ligand | 1 µM | 100
CC1CCCN1c1nccc(-c2cnn3ncccc23)n1 (stereo not shown) | binding | 1 µM | 100
CN(C)CC#Cc1ccc(OCCCc2sc(N3CCc4cccc(C(=O)Nc5nc6ccccc6s5)c4C3)nc2C(=O)O)c(F)c1 | cell-free assay, competition with immobilised ligand | 1 µM | 100
COc1cnc(Nc2cccc(S(N)(=O)=O)c2)nc1N1CCN(c2ccccc2)C(=O)C1 | binding, competition with immobilised ligand | 1 µM | 100
Nc1ncc2c(n1)-c1c([nH]c3ccc(C#CC4CC4)cc13)CCCC2 | binding, competition with immobilised ligand | 1 µM | 89
CN(C)c1ncc(F)c(-c2cnn3ncccc23)n1 | binding | 1 µM | 96
CCC(=O)N[C@H]1CC[C@@H](C(=O)N(C)c2ccc(-c3nc4ccccc4o3)cc2)C1 | cell-free assay, competition with immobilised ligand | 1 µM | 98
O=C(c1ccc(Nc2ncc(Cl)c(-c3cc4ccccc4s3)n2)cc1)N1CCC(N2CCCC2)CC1 | binding, competition with immobilised ligand | 1 µM | 90
CO[C@@H](C)c1c(Nc2ccc([C@@H](N(C)C(=O)C3CCS(=O)(=O)CC3)C(F)(F)F)cc2)cnc2cc(Cl)nn12 | cell-free assay, competition with immobilised ligand | 1 µM | 95
C=CC(=O)N1CCC(C(=O)NCC(=O)N2CCN(c3nc(-c4cnc(N)nc4C(F)F)nc(N4CCOCC4)n3)CC2)CC1 | binding, competition with immobilised ligand | 1 µM | 98
O=C(Nc1c[nH]nc1C(=O)NC1CCNCC1)c1cc(F)cc(F)c1 | binding, competition with immobilised ligand | 1 µM | 100
CNC(=O)[C@@H]1CC[C@@H](n2c(-c3ccc4cnccc4c3)nc3ccc(C(=O)NCc4cccc(C(N)=O)c4)cc32)C1 | binding, competition with immobilised ligand | 1 µM | 100
COc1ccnn2ncc(-c3ccnc(N(C)C)n3)c12 | binding | 1 µM | 100
O=C(NCCCN1CCOCC1)c1ccc(Nc2nccc(-c3cc4ccccc4s3)n2)cc1 | binding, competition with immobilised ligand | 1 µM | 98
F[C@@H]1CCN(c2nccc(-c3cnn4ncccc34)n2)C1 | binding | 1 µM | 88
COc1cc(C(=O)N2CCC(N3CCN(C)CC3)CC2)ccc1Nc1ncc2c(n1)N(C)c1ccccc1C(=O)N2C | binding, competition with immobilised ligand | 10 µM | 0.45
